Test results as given in ChEMBL document CHEMBL4602616, “Design, synthesis and biological evaluation of novel indole-based oxalamide and aminoacetamide derivatives as tubulin polymerization inhibitors” (Bioorg Med Chem Lett, 2020).
Each block holds one molecule with its values, some of them ahead of it. Activity calls are given as the source filed them. The rule behind the calls is not given here.

What was measured:
HeLa [1] = assay: Antiproliferative activity against human HeLa cells assessed as reduction in cell growth after 48 hrs by MTT assay; format: functional, cell-based
Tubulin (Homo sapiens) [2] = biological target: T1, Tubulin (Homo sapiens) (UniProt P68371+Q9H4B7+P0DPH7+P68366+Q13509+Q71U36+P04350+Q3ZCM7+P07437+P68363+Q9BQE3+Q6PEY2+Q13885+Q9BVA1+Q9BUF5); assay: Inhibition of tubulin polymerization (unknown origin) at 10 uM relative to control; format: protein-complex assay
Method in brief: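 In vitro tubulin polymerization measured with compounds at a final concentration of 10 μM; result given as percent inhibition.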

HCT-116 = assay: Antiproliferative activity against human HCT116 cells assessed as reduction in cell viability; format: functional, cell-based
PC-3 = assay: Antiproliferative activity against human PC3 cells assessed as reduction in cell viability; format: functional, cell-based
HeLa [3] = assay: Induction of cell cycle arrest in human HeLa cells assessed as debris content at 15 uM after 24 hrs by PI staining based flow cytometric analysis (reference value: 0.05%); format: functional
HeLa [4] = assay: Induction of cell cycle arrest in human HeLa cells assessed as accumulation at S phase at 7.5 uM after 24 hrs by PI staining based flow cytometric analysis (reference value: 18.38%); format: functional
HeLa [5] = assay: Induction of cell cycle arrest in human HeLa cells assessed as accumulation at G2/M phase at 7.5 uM after 24 hrs by PI staining based flow cytometric analysis (reference value: 11.76%); format: functional
HeLa [6] = assay: Induction of cell cycle arrest in human HeLa cells assessed as accumulation at G0/G1 phase at 7.5 uM after 24 hrs by PI staining based flow cytometric analysis (reference value: 69.86%); format: functional
HeLa [7] = assay: Induction of cell cycle arrest in human HeLa cells assessed as debris content at 7.5 uM after 24 hrs by PI staining based flow cytometric analysis (reference value: 0.05%); format: functional
HeLa [8] = assay: Induction of cell cycle arrest in human HeLa cells assessed as accumulation at G0/G1 phase at 15 uM after 24 hrs by PI staining based flow cytometric analysis (reference value: 69.86%); format: functional
HeLa [9] = assay: Induction of cell cycle arrest in human HeLa cells assessed as accumulation at G2/M phase at 15 uM after 24 hrs by PI staining based flow cytometric analysis (reference value: 11.76%); format: functional
HeLa [10] = assay: Induction of cell cycle arrest in human HeLa cells assessed as accumulation at S phase at 15 uM after 24 hrs by PI staining based flow cytometric analysis (reference value: 18.38%); format: functional
HeLa [11] = assay: Induction of cell cycle arrest in human HeLa cells assessed as debris content at 30 uM after 24 hrs by PI staining based flow cytometric analysis (reference value: 0.05%); format: functional
HeLa [12] = assay: Induction of cell cycle arrest in human HeLa cells assessed as accumulation at G0/G1 phase at 30 uM after 24 hrs by PI staining based flow cytometric analysis (reference value: 69.86%); format: functional
HeLa [13] = assay: Induction of cell cycle arrest in human HeLa cells assessed as accumulation at G2/M phase at 30 uM after 24 hrs by PI staining based flow cytometric analysis (reference value: 11.76%); format: functional
HeLa [14] = assay: Induction of cell cycle arrest in human HeLa cells assessed as accumulation at S phase at 30 uM after 24 hrs by PI staining based flow cytometric analysis (reference value: 18.38%); format: functional
HeLa [15] = assay: Induction of cell cycle arrest in human HeLa cells assessed as accumulation of cells at G2/M phase after 24 hrs by PI-staining based flow cytometric analysis; format: functional
Tubulin (Homo sapiens) [16] = biological target: T1, Tubulin (Homo sapiens); assay: Inhibition of tubulin polymerization in human HeLa cells assessed as disruption of alpha tubulin at 15 to 30 uM after 12 hrs by immunofluorescence based confocal microscopy; format: cell-based
Method in brief: (§1)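 HeLa cells grown on glass coverslips, incubated with compound at 15 or 30 μM for 12 h, then fixed; α- and β-tubulin visualized by immunocytochemistry and confocal microscopy, compared with untreated cells.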

Tubulin (Homo sapiens) [17] = biological target: T1, Tubulin (Homo sapiens); assay: Inhibition of tubulin polymerization in human HeLa cells assessed as disruption of beta tubulin at 15 to 30 uM after 12 hrs by immunofluorescence based confocal microscopy; format: cell-based; method in brief: as §1
Tubulin (Homo sapiens) [18] = biological target: T1, Tubulin (Homo sapiens); assay: Inhibition of tubulin polymerization in human HeLa cells assessed as microtubule spindle shrinkage around nucleus at 15 to 30 uM after 12 hrs by immunofluorescence based confocal microscopy; format: cell-based; method in brief: as §1
Tubulin (Homo sapiens) [19] = biological target: T1, Tubulin (Homo sapiens); assay: Inhibition of tubulin polymerization in human HeLa cells assessed as cell membrane rounding at 15 to 30 uM after 12 hrs by immunofluorescence based confocal microscopy; method in brief: as §1
HeLa [20] = assay: Antiproliferative activity against human HeLa cells assessed as reduction in cell viability; format: functional, cell-based

Structure (SMILES): O=C(Nc1ccncc1)C(=O)Nc1c(C(=O)C2CC2)[nH]c2ccccc12
- IC50 (HeLa [1]): > 100 µM

Structure (SMILES): COc1ccc(C(=O)c2[nH]c3cc(Cl)ccc3c2NC(=O)CNc2ccc(F)cc2)cc1
- inhibition (Tubulin (Homo sapiens) [2]): 43%
- IC50 (HCT-116): 18.2 µM
- IC50 (PC-3): 21.8 µM
- IC50 (HeLa [1]): 16.7 µM

Structure (SMILES): Cc1ccc2c(NC(=O)C(=O)Nc3ccccc3)c(C(=O)c3ccccc3)[nH]c2c1
- IC50 (HeLa [1]): 55.2 µM

Structure (SMILES): COc1cc(NCC(=O)Nc2c(C(=O)c3ccccc3)[nH]c3cc(Cl)ccc23)cc(OC)c1OC
- IC50 (HeLa [1]): > 100 µM

Structure (SMILES): COc1cc2c(c(OC)c1OC)-c1ccc(OC)c(=O)cc1[C@@H](NC(C)=O)CC2 [COLCHICINE]
- IC50 (HCT-116): 0.25 µM
- IC50 (HeLa [1]): 0.03 µM

Structure (SMILES): COc1ccc(C(=O)c2[nH]c3cc(Cl)ccc3c2NC(=O)CNc2ccc(C)cc2)cc1
- inhibition (Tubulin (Homo sapiens) [2]): 29%
- IC50 (HCT-116): 20.4 µM
- IC50 (PC-3): 15.8 µM
- IC50 (HeLa [1]): 18.3 µM

Structure (SMILES): O=C(Nc1ccccc1)C(=O)Nc1c(C(=O)C2CC2)[nH]c2ccccc12
- IC50 (HeLa [1]): > 100 µM

Structure (SMILES): COc1ccc(NCC(=O)Nc2c(C(=O)c3ccc(OC)cc3)[nH]c3ccccc23)cc1
- inhibition (Tubulin (Homo sapiens) [2]): 7%
- IC50 (HCT-116): 46.9 µM
- IC50 (PC-3): 43.7 µM
- IC50 (HeLa [1]): 16.2 µM

Structure (SMILES): COc1ccc(C(=O)c2[nH]c3ccccc3c2NC(=O)CNc2ccccc2C)cc1
- IC50 (HeLa [1]): 27.9 µM

Structure (SMILES): Cc1ccc(C(=O)c2[nH]c3ccccc3c2NC(=O)CNc2ccccc2C)cc1
- IC50 (HeLa [1]): 31.1 µM

Structure (SMILES): Cc1ccc2c(NC(=O)C(=O)Nc3ccccc3)c(C(=O)C3CC3)[nH]c2c1
- IC50 (HeLa [1]): 82.3 µM

Structure (SMILES): O=C(CNc1ccccc1)Nc1c(C(=O)c2ccccc2)[nH]c2cc(Cl)ccc12
- Activity (HeLa [3]): 0%
- Activity (HeLa [4]): 17.7%
- Activity (HeLa [5]): 14.2%
- Activity (HeLa [6]): 68.1%
- Activity (HeLa [7]): 0.04%
- inhibition (Tubulin (Homo sapiens) [2]): 46%
- IC50 (HCT-116): 12 µM
- IC50 (PC-3): 14.4 µM
- IC50 (HeLa [1]): 15.4 µM
- Activity (HeLa [8]): 64.57%
- Activity (HeLa [9]): 20.7%
- Activity (HeLa [10]): 14.73%
- Activity (HeLa [11]): 0.07%
- Activity (HeLa [12]): 64.24%
- Activity (HeLa [13]): 25.2%
- Activity (HeLa [14]): 10.56%
- Activity (HeLa [15]): Dose-dependent effect
- inhibition (Tubulin (Homo sapiens) [16]): Active
- inhibition (Tubulin (Homo sapiens) [17]): Active
- inhibition (Tubulin (Homo sapiens) [18]): Active
- inhibition (Tubulin (Homo sapiens) [19]): Active

Structure (SMILES): O=C(Nc1ccccc1)C(=O)Nc1c(C(=O)C2CC2)[nH]c2cc(Cl)ccc12
- IC50 (HeLa [1]): > 100 µM

Structure (SMILES): COc1ccc(C(=O)c2[nH]c3cc(Cl)ccc3c2NC(=O)CNc2cc(OC)c(OC)c(OC)c2)cc1
- IC50 (HeLa [1]): > 100 µM

Structure (SMILES): O=C(Nc1ccncc1)C(=O)c1cn(Cc2ccc(Cl)cc2)c2ccccc12 [INDIBULIN]
- IC50 (HeLa [20]): 0.115 µM

Structure (SMILES): O=C(Nc1ccccc1)C(=O)Nc1c(C(=O)c2ccccc2)[nH]c2ccccc12
- IC50 (HeLa [1]): 62.9 µM

Structure (SMILES): O=C(Nc1ccccc1)C(=O)Nc1c[nH]c2ccccc12
- IC50 (HeLa [1]): 76.7 µM

Structure (SMILES): O=C(Nc1ccncc1)C(=O)Nc1c[nH]c2ccccc12
- IC50 (HeLa [1]): > 100 µM

More lines, now with the values ahead:

- IC50 (HeLa [1]): > 100 µM
Structure (SMILES): O=C(Nc1ccncc1)C(=O)Nc1c(C(=O)c2ccccc2)[nH]c2cc(Cl)ccc12

- IC50 (HeLa [1]): > 100 µM
Structure (SMILES): CC(=O)c1[nH]c2cc(C)ccc2c1NC(=O)C(=O)Nc1ccncc1

- IC50 (HeLa [1]): 85.3 µM
Structure (SMILES): O=C(Nc1ccncc1)C(=O)Nc1c(C(=O)c2ccccc2)[nH]c2ccccc12

- IC50 (HeLa [1]): 56.9 µM
Structure (SMILES): Cc1ccc2c(NC(=O)C(=O)Nc3ccncc3)c(C(=O)c3ccco3)[nH]c2c1

- IC50 (HeLa [1]): 69.6 µM
Structure (SMILES): CC(=O)c1[nH]c2cc(Cl)ccc2c1NC(=O)C(=O)Nc1ccncc1

- IC50 (HeLa [1]): 21.8 µM
Structure (SMILES): O=C(Nc1ccncc1)C(=O)Nc1c(C(=O)c2ccco2)[nH]c2cc(Cl)ccc12

- IC50 (HeLa [1]): 29.2 µM
Structure (SMILES): O=C(Nc1ccccc1)C(=O)Nc1c(C(=O)c2ccccc2)[nH]c2cc(Cl)ccc12

- IC50 (HeLa [1]): > 100 µM
Structure (SMILES): Cc1ccc2c(NC(=O)C(=O)Nc3ccncc3)c(C(=O)C3CC3)[nH]c2c1

- IC50 (HeLa [1]): 80.7 µM
Structure (SMILES): O=C(Nc1ccncc1)C(=O)Nc1c(C(=O)C2CC2)[nH]c2cc(Cl)ccc12

- IC50 (HeLa [1]): 56.8 µM
Structure (SMILES): O=C(Nc1ccncc1)C(=O)Nc1c(C(=O)c2ccco2)[nH]c2ccccc12

- IC50 (HeLa [1]): 75.1 µM
Structure (SMILES): Cc1ccc2c(NC(=O)C(=O)Nc3ccncc3)c(C(=O)c3ccccc3)[nH]c2c1

- IC50 (HeLa [1]): 62.4 µM
Structure (SMILES): CC(=O)c1[nH]c2ccccc2c1NC(=O)C(=O)Nc1ccncc1
